For experiment [1], the target named is T1, Polyunsaturated fatty acid 5-lipoxygenase (Rattus norvegicus, UniProt P12527).
T1 sequence (P12527 whole entry): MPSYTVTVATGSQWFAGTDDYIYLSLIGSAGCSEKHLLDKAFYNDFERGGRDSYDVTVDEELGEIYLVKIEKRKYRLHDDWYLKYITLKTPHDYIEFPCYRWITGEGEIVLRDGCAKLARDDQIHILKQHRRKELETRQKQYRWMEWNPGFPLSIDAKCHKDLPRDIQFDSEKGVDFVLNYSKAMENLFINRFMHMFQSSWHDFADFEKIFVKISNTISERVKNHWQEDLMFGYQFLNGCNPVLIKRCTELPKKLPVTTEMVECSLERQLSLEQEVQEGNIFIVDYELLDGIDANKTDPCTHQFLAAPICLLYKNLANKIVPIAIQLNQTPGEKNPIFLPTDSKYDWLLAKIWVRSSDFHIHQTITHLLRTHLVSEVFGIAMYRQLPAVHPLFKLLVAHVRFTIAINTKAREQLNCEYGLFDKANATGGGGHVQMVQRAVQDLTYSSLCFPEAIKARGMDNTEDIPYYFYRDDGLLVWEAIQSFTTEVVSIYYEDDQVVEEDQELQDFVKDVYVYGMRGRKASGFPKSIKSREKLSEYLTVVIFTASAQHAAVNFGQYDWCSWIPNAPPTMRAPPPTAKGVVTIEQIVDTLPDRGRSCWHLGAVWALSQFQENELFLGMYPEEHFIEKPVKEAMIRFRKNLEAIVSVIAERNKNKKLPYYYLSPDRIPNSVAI
The experiment in a line: In vitro inhibition of LTB4 production was measured in rat blood. It is filed as functional. The gist of the method:
(§1)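 Pooled heparinized blood from male Alderley Park Wistar rats (vena cava) held on ice; preincubated with compound in DMSO (1% final) 15 min at 37 °C, then A23187 (20 µg/mL) added for a further 15 min; stopped with cocktail of indomethacin, EGTA and azide; plasma LTB4 and PGE2 by radioimmunoassay. IC50 by nonlinear regression from two experiments.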

Experiment [2] concerns the target T2, Cyclooxygenase (Rattus norvegicus, UniProt P35355+Q63921).
T2 sequence (P35355 whole entry): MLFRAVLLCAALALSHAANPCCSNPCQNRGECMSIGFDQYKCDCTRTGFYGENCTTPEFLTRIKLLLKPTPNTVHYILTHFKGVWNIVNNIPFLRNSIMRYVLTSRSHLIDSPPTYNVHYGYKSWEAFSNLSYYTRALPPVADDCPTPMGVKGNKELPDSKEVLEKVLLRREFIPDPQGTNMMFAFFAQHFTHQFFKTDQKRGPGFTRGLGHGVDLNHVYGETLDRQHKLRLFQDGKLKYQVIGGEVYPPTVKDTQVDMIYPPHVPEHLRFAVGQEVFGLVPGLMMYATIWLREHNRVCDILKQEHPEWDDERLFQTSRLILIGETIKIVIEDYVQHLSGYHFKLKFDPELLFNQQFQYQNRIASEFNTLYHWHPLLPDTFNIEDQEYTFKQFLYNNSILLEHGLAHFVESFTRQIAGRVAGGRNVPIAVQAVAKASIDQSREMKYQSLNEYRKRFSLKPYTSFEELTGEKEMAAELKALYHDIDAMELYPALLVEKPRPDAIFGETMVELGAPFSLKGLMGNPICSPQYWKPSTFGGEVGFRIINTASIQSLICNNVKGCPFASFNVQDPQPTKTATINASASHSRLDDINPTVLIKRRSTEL
T2 sequence (Q63921 whole entry): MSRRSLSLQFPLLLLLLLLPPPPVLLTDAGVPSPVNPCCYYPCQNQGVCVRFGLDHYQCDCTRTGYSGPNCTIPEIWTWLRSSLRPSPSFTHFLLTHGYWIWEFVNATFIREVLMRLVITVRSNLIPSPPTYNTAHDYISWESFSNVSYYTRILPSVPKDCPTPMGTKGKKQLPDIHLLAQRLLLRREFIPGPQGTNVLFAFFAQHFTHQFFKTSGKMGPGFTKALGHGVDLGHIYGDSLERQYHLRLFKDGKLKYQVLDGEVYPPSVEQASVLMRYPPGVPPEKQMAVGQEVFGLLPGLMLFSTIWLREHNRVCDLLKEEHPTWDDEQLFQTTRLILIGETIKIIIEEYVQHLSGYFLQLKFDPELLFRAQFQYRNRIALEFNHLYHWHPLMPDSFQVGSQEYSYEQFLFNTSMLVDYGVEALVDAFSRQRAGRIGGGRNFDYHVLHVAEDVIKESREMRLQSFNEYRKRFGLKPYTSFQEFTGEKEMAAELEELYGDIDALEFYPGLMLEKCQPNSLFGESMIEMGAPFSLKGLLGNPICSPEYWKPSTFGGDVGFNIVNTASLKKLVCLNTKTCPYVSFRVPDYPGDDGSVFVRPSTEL
The experiment is described as follows: In vitro inhibition of PGE-2 production was measured in rat blood. The class given is functional.

Experiment [3] has as its target Polyunsaturated fatty acid 5-lipoxygenase (Canis lupus familiaris). The experiment in a line: Ex vivo inhibition of LTB4 production was measured in dog blood.
The species named for experiment [4] is Canis familiaris. The experiment in a line: In vitro test for the induction of the production of methemoglobin (MHb) in dog blood. It is filed as functional, Canis lupus familiaris. The procedure, abridged:
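Pooled heparinized dog blood (leg vein) incubated with compound for 2 h at 37 °C; methemoglobin quantified by cooximeter.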

The target in experiment [5] is T2, Cyclooxygenase. The experiment in a line: In vitro inhibition of PGE-2 (PG) production in rat blood; 3-30. It is filed as functional. The procedure, abridged: as §1

In ChEMBL document CHEMBL1125845, “Indazolinones, a new series of redox-active 5-lipoxygenase inhibitors with built-in selectivity and oral activity” (J Med Chem, 1991) one finds IC50, ED50 and ED25 data, which are given here for 41 compounds.

SMILES strings stand for the structures.

As a reminder, the IC50 is the point on the concentration scale where inhibition reaches its midpoint. Higher therefore signals lower potency. Broadly, the ED50 is the dose that gives a 50% effect, or the effect in half of the subjects. As for `O=c1c2ccccc2[nH]n1Cc1cccnc1Cl`, the IC50 in experiment [1] is 1400 nM; in experiment [2], 12 µM. In experiment [3], this compound registered an ED50 of 5 mg/kg. Compound `O=c1c2ccccc2[nH]n1Cc1cccnc1` had an ED25 in experiment [4] of 7.5 µM. In addition, the IC50 in experiment [2] is > 300 µM. Regarding `Cc1ccncc1Cn1[nH]c2ccccc2c1=O`, the results for the IC50 in experiment [1] and in experiment [2] were 3000 nM and > 30 µM, respectively. This compound also gave an ED50 in experiment [3] of 5 mg/kg. For the compound `CC(Cc1ccc(O)c(O)c1)C(C)Cc1ccc(O)c(O)c1` (stereo unspecified) [NORDIHYDROGUAIARETIC ACID], the IC50 in experiment [2] was determined as 30 µM. With `O=c1c2ccccc2[nH]n1Cc1cncc(Br)c1`, the IC50 in experiment [1] is 1000 nM; in experiment [2], 39 µM. Besides, in experiment [3], the ED50 worked out at 10 mg/kg. With `O=C1CCN(c2ccccc2)N1` [PHENIDONE], the IC50 in experiment [2] is 3 µM. Turning to `O=c1c2ccccc2[nH]n1CCc1ccccc1`, the IC50 in experiment [2] was 15 µM. For the compound `O=c1c2ccccc2[nH]n1Cc1ccccc1`, in experiment [2], the IC50 came to 18 µM.

For the compound `O=c1c2ccccc2[nH]n1Cc1cccs1`, the IC50 in experiment [2] was determined as 26 µM. Consider `O=c1c2ccccc2[nH]n1Cc1ccco1`, for which the IC50 in experiment [2] amounted to 13 µM. This IC50 lies about 2-fold lower than the previous one. For `CCCCCNC(=O)c1cccc2n[nH]c(O)c12`, the ED25 in experiment [4] is >250 µM.

Regarding `O=c1c2ccccc2[nH]n1CCCc1ccccc1`, the IC50 turned out to be 540 nM in experiment [1] and 3.8 µM in experiment [2]. Further, the ED50 in experiment [3] was > 100 mg/kg. As to `Cc1ccc(Cn2[nH]c3ccccc3c2=O)cn1`, the IC50 in experiment [1] is 2500 nM; in experiment [2], 21 µM. Besides, the ED50 in experiment [3] worked out at 10 mg/kg. Take `O=c1c2ccccc2[nH]n1Cc1ccncc1`: the IC50 in experiment [2] came to 280 µM. In the case of `NC1=NN(c2cccc(C(F)(F)F)c2)CC1` [BW-755C], in experiment [2], the IC50 was 5 µM. `C[C@@H](c1cccc2ccccc12)n1[nH]c2ccccc2c1=O`: the figures for the IC50 in experiment [1] and in experiment [2] were 11000 nM and 48 µM, respectively. Turning to `O=c1[nH]n(Cc2ccccc2)c2ccccc12`, the IC50 in experiment [1] came out at 3400 nM; in experiment [2] it was 31 µM. For the compound `c1ccc(COc2[nH]nc3ccccc23)cc1`, the IC50 in experiment [1] was > 30000 nM.

As for `Cn1c2ccccc2c(=O)n1Cc1ccccc1`, in experiment [1], the IC50 was > 30000 nM. Moreover, in experiment [3], the ED50 is > 100 mg/kg. In turn, `O=c1c(O)c(-c2ccc(O)c(O)c2)oc2cc(O)cc(O)c12` [QUERCETIN] showed an IC50 in experiment [2] of 50 µM. In the case of `Oc1n[nH]c2ccccc12`, in experiment [4], the ED25 came out at 40 µM. Besides, in experiment [2], the IC50 stood at 30 µM.

On to `Cn1[nH]c2ccccc2c1=O`, for which the ED25 in experiment [4] turned out to be 10 µM. The IC50 in experiment [2] was 17 µM.

For `O=c1c2ccccc2[nH]n1Cc1ccc(Cl)nc1`, the figures for the IC50 in experiment [1] and in experiment [5] were < 1000 nM and 3 µM, respectively. Also, in experiment [3], the ED50 was 15 mg/kg. Consider `O=c1c2ccccc2[nH]n1Cc1cccc2ccccc12`, for which the results for the IC50 in experiment [1] and in experiment [2] were 610 nM and 100 µM, respectively. The ED50 in experiment [3] was > 100 mg/kg. For `Cc1cncc(Cn2[nH]c3ccccc3c2=O)c1`, the values for the concentration for half-maximal inhibition (IC50) in experiment [1] and in experiment [2] were 1800 nM and 81 µM, respectively. This compound also registered an ED50 in experiment [3] of 15 mg/kg.

Take `O=c1c2ccccc2[nH]n1Cc1ccc2ccccc2c1`: in experiment [2], the IC50 came out at 18 µM. In other words, the double-digit micromolar range.

In the case of `CCCCCNC(=O)c1cccc2[nH]n(C)c(=O)c12`, the ED25 in experiment [4] is >250 µM. Compound `COc1ccc(Cn2[nH]c3ccccc3c2=O)cn1` had an IC50 in experiment [5] of 3 µM. That is a single-digit micromolar value.

As to `O=c1c2ccccc2[nH]n1Cc1c[nH]c2ccccc12`, the IC50 in experiment [2] amounted to 94 µM.

As for `O=c1c2ccccc2[nH]n1-c1ccccc1`, in experiment [2], the IC50 was 2.7 µM. This IC50 lies about 35-fold lower than the previous one. As to `Cn1c(=O)c2ccccc2n1Cc1ccccc1`, the IC50 in experiment [1] was > 30000 nM. As to `Cn1[nH]c(=O)c2ccccc21`, the IC50 in experiment [1] came to 3000 nM; in experiment [2], 20 µM. In addition, in experiment [3], the ED50 was > 100 mg/kg. For `C[C@H](c1cccc2ccccc12)n1[nH]c2ccccc2c1=O`, in that order: 1400 nM, 400 µM and > 100 mg/kg. Turning to `O=c1c2ccccc2[nH]n1CCCCc1ccccc1`, the IC50 in experiment [1] is 780 nM; in experiment [2], 26 µM. Moreover, the ED50 in experiment [3] is > 100 mg/kg. For the compound `Cc1ncccc1Cn1[nH]c2ccccc2c1=O`, the results for the IC50 in experiment [1] and in experiment [2] were 2600 nM and 58 µM, respectively. In experiment [3], this compound showed an ED50 of 10 mg/kg.

On to `COc1nn(Cc2ccccc2)c2ccccc12`, for which the half-maximal inhibitory concentration (IC50) in experiment [1] was > 30000 nM. Still for that read-out and setting: then `O=c1[nH]n(-c2ccccc2)c2ccccc12`, with 30000 nM. For the compound `O=c1c2ccccc2[nH]n1Cc1cncs1`, in experiment [2], the IC50 is > 100 µM. Regarding `CCCCCNC(=O)c1cccc2[nH]n(Cc3cccnc3)c(=O)c12`, the ED25 in experiment [4] is >250 µM.

In experiment [2], `O=c1c2ccccc2[nH]n1Cc1ccccn1` returned an IC50 of 67 µM. The compound `O=c1cc(-c2ccccc2)oc2cc(O)c(O)c(O)c12` [BAICALEIN] displayed a half-maximal inhibitory concentration (IC50) in experiment [2] of 50 µM.
